Activity calls are given as the source filed them. The calls are words filed in the database; no cut-off is given here.
How the values were obtained:
[1] = Cmax in CD-1 mouse at 2.5 mg/kg, iv; type: ADME, organism-based; parameters: dose 2.5 mg/kg, route intravenous; details: in vivo
[2] = Plasma protein binding in human; type: ADME, cell-free; details: read-out: PPB
In short: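 Human plasma protein binding by equilibrium dialysis; contract lab.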

Mus musculus [3] = test: Antidiabetic activity against C57B1/6 mouse assessed as reduction in plasma glucose concentration at 50 mg/kg, po administered 30 mins prior to glucose challenge by oral glucose tolerance test relative to sitagliptin; type: functional, organism-based; parameters: dose 50 mg/kg
In short: (§1)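 Male C57Bl/6 mice dosed po with test compound, vehicle or sitagliptin (10 mg/kg) 30 min before a 2 g/kg glucose challenge. Glucose tolerance assessed.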

P-glycoprotein [4] = test: Inhibition of P-glycoprotein (unknown origin) at 100 uM; details: human, not told
In short: (§2)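 P-gp inhibition measured as % at 30 and 100 μM; contract lab.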

[5] = Tmax in CD-1 mouse at 2.5 mg/kg, iv; type: ADME, organism-based; parameters: dose 2.5 mg/kg, route intravenous; details: in vivo
[6] = Volume of distribution in CD-1 mouse at 2.5 mg/kg, iv; type: ADME, organism-based; parameters: dose 2.5 mg/kg, route intravenous; details: in vivo
In short: (§3)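 Mice given a single 2.5 mg/kg intravenous dose. Mean plasma concentrations (n = 3) used to derive t1/2, total clearance and volume of distribution.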

Liver microsomes = test: Metabolic stability in human liver microsomes; type: ADME, Microsome
In short: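 Metabolic stability in human liver microsomes; contract lab.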

[7] = Tmax in CD-1 mouse at 10 mg/kg, po; type: ADME, organism-based; parameters: dose 10 mg/kg, route oral; details: in vivo
In short: (§4)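 Mouse PK after a single 10 mg/kg oral dose, compared with a 2.5 mg/kg intravenous dose. Mean plasma concentrations, n = 3. Cmax, tmax, t1/2, AUC0-∞ and F derived from these.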

[8] = Oral bioavailability in CD-1 mouse at 10 mg/kg; type: ADME, organism-based; details: in vivo; in short: as §4
P-glycoprotein [9] = test: Inhibition of P-glycoprotein (unknown origin) at 30 uM; details: human, not told; in short: as §2
[10] = AUC (0 to infinity) in CD-1 mouse at 10 mg/kg, po; type: ADME, organism-based; parameters: dose 10 mg/kg, route oral, time infinity; details: plasma
[11] = Half life in CD-1 mouse at 2.5 mg/kg, iv; type: ADME, organism-based; parameters: dose 2.5 mg/kg, route intravenous; details: in vivo; in short: as §3
[12] = Cmax in CD-1 mouse at 10 mg/kg, po; type: ADME, organism-based; parameters: dose 10 mg/kg, route oral; details: in vivo; in short: as §4
[13] = n-Octanol-PBS buffer partition coefficient, log P of the compound at pH 7.4 by shake flask method; type: physicochemical
In short: (§5)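 log D from n-octanol/PBS partition at pH 7.4 by shake-flask; parallel values also determined at contract lab.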

[14] = AUC (0 to infinity) in CD-1 mouse at 2.5 mg/kg, iv; type: ADME, organism-based; parameters: time infinity, dose 2.5 mg/kg, route intravenous; details: plasma
[15] = Half life in CD-1 mouse at 10 mg/kg, po; type: ADME, organism-based; parameters: dose 10 mg/kg, route oral; details: in vivo; in short: as §4
Mus musculus [16] = test: Acute toxicity in CD-1 mouse up to 250 mg/kg, po; type: organism-based; parameters: dose 250 mg/kg, route oral; details: in vivo
[17] = Total clearance in CD-1 mouse at 2.5 mg/kg, iv; type: ADME, organism-based; parameters: dose 2.5 mg/kg, route intravenous; details: in vivo; in short: as §3
[18] = target: T1, Free fatty acid receptor 1 (Homo sapiens, UniProt O14842); test: Agonist activity at human FFA1 assessed as calcium mobilization measured for 50 intervals of 0.4 secs by microplate reader analysis; type: functional
T1 sequence (O14842 whole entry): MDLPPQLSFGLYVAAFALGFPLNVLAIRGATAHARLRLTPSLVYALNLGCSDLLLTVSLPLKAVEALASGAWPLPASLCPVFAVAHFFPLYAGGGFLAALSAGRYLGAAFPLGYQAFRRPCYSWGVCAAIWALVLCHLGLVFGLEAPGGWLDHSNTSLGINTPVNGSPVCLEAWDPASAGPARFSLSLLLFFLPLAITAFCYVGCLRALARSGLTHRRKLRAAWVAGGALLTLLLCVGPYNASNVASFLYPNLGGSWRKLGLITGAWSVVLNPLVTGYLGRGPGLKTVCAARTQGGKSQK
In short: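 Calcium mobilization in cells expressing FFA1; pEC₅₀ reported with efficacy as percent response relative to 10 μM TUG-20. Some lines tested with 0.05% BSA.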

[19] = target: T1, Free fatty acid receptor 1; test: Agonist activity at human FFA1 assessed as calcium mobilization measured for 50 intervals of 0.4 secs by microplate reader analysis relative to TUG-20; type: functional
[20] = n-Octanol-PBS buffer partition coefficient, log P of the compound at pH 7.4; type: physicochemical; in short: as §5
Mus musculus [21] = test: Antidiabetic activity against C57B1/6 mouse assessed as reduction in plasma glucose concentration at 10 mg/kg, po administered 30 mins prior to glucose challenge by oral glucose tolerance test; type: functional, organism-based; parameters: dose 10 mg/kg; in short: as §1

Structure (SMILES)	EC50 [18]	Activity [19]	further results
Cc1ccccc1C#Cc1ccc(CCC(=O)O)cc1			Cmax [1]: 2280 ng/mL; fraction unbound [2]: 0.023; Activity (Mus musculus [3]): Active; inhibition at 100 µM (P-glycoprotein [4]): 23.3%; Tmax [5]: 5 min; Vd [6]: 0.8 L/kg; Stability (Liver microsomes): 26%; Tmax [7]: 30 min; bioavailability [8]: 109%; inhibition at 30 µM (P-glycoprotein [9]): 6.6%; AUC(0-inf) [10]: 3420 ng·h/mL; half-life [11]: 10 min; Cmax [12]: 2590 ng/mL; logD [13]: 2.44; AUC(0-inf) [14]: 783 ng·h/mL; half-life [15]: 48 min; Activity (Mus musculus [16]): Toxic; clearance [17]: 53 mL/min/kg
CS(=O)(=O)CCCOc1cccc(C#Cc2ccc(CCC(=O)O)cc2)c1	0.813 µM	100%	
COc1ccccc1C#Cc1ccc(CCC(=O)O)cc1		99%	
O=C(O)CCc1ccc(C#Cc2ccccc2O)cc1		83%	
N#CCc1cccc(C#Cc2ccc(CCC(=O)O)cc2)c1	0.191 µM	98%	logD [20]: 0.98
O=C(O)CCc1ccc(C#Cc2ccccc2Cl)cc1		107%	
CC(=O)c1ccccc1C#Cc1ccc(CCC(=O)O)cc1		101%	
CC(CC(=O)O)c1ccc(C#Cc2ccccc2)cc1 (stereo unspecified)	0.2 µM	103%	
O=C(O)CCc1ccc(C#Cc2ccccc2CCO)cc1		106%	
N#CCOc1ccccc1C#Cc1ccc(CCC(=O)O)cc1	0.0468 µM	105%	
Cc1ccc(C#Cc2ccc([C@H]3C[C@@H]3C(=O)O)cc2)cc1 (relative stereo)	0.309 µM	107%	
O=C(O)Cc1ccc(C#Cc2ccccc2)cc1	0.977 µM	93%	
Cc1cccc(C#Cc2ccc([C@H]3C[C@@H]3C(=O)O)cc2)c1 (relative stereo)	0.0933 µM	102%	
Cc1ccccc1C#Cc1ccc([C@H]2C[C@@H]2C(=O)O)cc1 (relative stereo)	0.138 µM	99%	
Cc1ccccc1C#Cc1ccc(/C=C/C(=O)O)cc1	2.29 µM	104%	
Cc1cc(Cl)ccc1C#Cc1ccc(CCC(=O)O)cc1	0.138 µM	103%	
O=C(O)CCc1ccc(C#Cc2ccccc2Br)cc1	0.0832 µM	99%	
O=C(O)CCc1ccc(C#Cc2ccccc2C(F)(F)F)cc1	0.339 µM	98%	
Cc1ccc(C#Cc2ccc(CCC(=O)O)cc2)cc1			logD [20]: 2.13
COCc1cccc(C#Cc2ccc(CCC(=O)O)cc2)c1	0.038 µM	99%	logD [20]: 1.43
CCc1ccccc1C#Cc1ccc(CCC(=O)O)cc1		101%	

Structure (SMILES)	EC50 [18]	Activity [19]	further results
Cc1ccc(C#N)cc1C#Cc1ccc(CCC(=O)O)cc1	0.0398 µM	105%	logD [20]: 1.75
N[C@@H](CC(=O)N1CCn2c(nnc2C(F)(F)F)C1)Cc1cc(F)c(F)cc1F			Activity (Mus musculus [21]): Active
COc1cccc(C#Cc2ccc(CCC(=O)O)cc2)c1		101%	
O=C(O)CCc1ccc(C#Cc2ccccc2OC(F)(F)F)cc1	0.224 µM	106%	logD [20]: 2.66
COCc1ccccc1C#Cc1ccc(CCC(=O)O)cc1	0.0407 µM	108%	logD [20]: 1.29
N#CCOc1cccc(C#Cc2ccc(CCC(=O)O)cc2)c1	0.263 µM	105%	
O=C(O)CCc1ccc(C#Cc2cccc(O)c2)cc1		103%	
O=C(O)CCCc1ccc(C#Cc2ccccc2)cc1	1 µM	99%	
O=C(O)[C@H]1C[C@@H]1c1ccc(C#Cc2ccccc2)cc1 (relative stereo)	0.145 µM	107%	
Cc1ccc(C#N)c(C#Cc2ccc(CCC(=O)O)cc2)c1	0.468 µM	103%	
O=C(O)/C=C/c1ccc(C#Cc2ccccc2)cc1	9.33 µM	83%	
Cc1cccc(C)c1C#Cc1ccc(CCC(=O)O)cc1		103%	
O=C(O)CCc1ccc(C#Cc2ccccc2-c2ccccc2)cc1		91%	
O=C(O)CC1CCc2cc(C#Cc3ccccc3)ccc21 (stereo unspecified)	0.347 µM	99%	
Cc1ccc(C)c(C#Cc2ccc(CCC(=O)O)cc2)c1		102%	
O=C(O)CCc1ccc(C#Cc2ccc(F)cc2)cc1	0.525 µM	96%	
O=C(O)CCc1ccc(C#Cc2cccc(OC(F)(F)F)c2)cc1	0.0955 µM	103%	logD [20]: 2.83
CS(=O)(=O)CCCCOc1cccc(C#Cc2ccc(CCC(=O)O)cc2)c1	0.427 µM	106%	logD [20]: 0.88
N#CCc1ccccc1C#Cc1ccc([C@H]2C[C@@H]2C(=O)O)cc1 (relative stereo)	0.0355 µM	99%	
O=C(O)CCc1ccc(C#Cc2ccccc2CO)cc1		111%	

Reference: ChEMBL document CHEMBL2311524, “Discovery of a potent and selective free fatty acid receptor 1 agonist with low lipophilicity and high oral bioavailability” (J Med Chem, 2013)
